Measurements from ChEMBL document CHEMBL4680104, “Structure-Based Optimization of Small-Molecule Inhibitors for the β-Catenin/B-Cell Lymphoma 9 Protein-Protein Interaction” (J Med Chem, 2018).
Calls of active or inactive are those of the source. The calls are words filed in the database; no cut-off is given here.

Assays:
[1] = molecular target: T1, beta-catenin-B-cell lymphoma 9 protein complex (Homo sapiens, UniProt P35222); assay: Inhibition of protein interaction between beta-catenin (unknown origin)/BCL9 in HEK293 cells transfected with beta-catenin assessed as reduction in Wnt/beta-catenin transactivation incubated for 24 hrs by Wnt-responsive TOP-Flash luciferase reporter assay; format: cell-based
T1 sequence (P35222 whole entry): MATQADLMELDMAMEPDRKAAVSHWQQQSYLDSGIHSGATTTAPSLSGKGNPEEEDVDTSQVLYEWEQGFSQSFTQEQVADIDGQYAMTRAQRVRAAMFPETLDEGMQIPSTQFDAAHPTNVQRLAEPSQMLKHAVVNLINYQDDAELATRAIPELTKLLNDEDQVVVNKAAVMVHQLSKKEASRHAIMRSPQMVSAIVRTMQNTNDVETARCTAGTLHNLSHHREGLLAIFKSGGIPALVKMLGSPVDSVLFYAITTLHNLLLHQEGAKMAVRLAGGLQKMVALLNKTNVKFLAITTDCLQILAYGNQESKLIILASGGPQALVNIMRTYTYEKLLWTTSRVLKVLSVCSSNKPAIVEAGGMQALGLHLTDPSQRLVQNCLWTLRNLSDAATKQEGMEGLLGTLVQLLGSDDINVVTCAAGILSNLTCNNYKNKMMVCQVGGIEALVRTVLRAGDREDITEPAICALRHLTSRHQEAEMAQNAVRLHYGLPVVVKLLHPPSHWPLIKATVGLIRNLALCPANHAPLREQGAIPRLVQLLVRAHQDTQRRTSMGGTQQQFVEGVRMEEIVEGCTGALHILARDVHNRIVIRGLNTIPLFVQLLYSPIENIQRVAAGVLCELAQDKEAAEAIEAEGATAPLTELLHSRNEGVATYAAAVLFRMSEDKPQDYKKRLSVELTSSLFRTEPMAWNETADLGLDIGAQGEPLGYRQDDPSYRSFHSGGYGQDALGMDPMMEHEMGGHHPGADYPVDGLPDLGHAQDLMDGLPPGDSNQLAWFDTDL
T1 sequence (O00512 whole entry): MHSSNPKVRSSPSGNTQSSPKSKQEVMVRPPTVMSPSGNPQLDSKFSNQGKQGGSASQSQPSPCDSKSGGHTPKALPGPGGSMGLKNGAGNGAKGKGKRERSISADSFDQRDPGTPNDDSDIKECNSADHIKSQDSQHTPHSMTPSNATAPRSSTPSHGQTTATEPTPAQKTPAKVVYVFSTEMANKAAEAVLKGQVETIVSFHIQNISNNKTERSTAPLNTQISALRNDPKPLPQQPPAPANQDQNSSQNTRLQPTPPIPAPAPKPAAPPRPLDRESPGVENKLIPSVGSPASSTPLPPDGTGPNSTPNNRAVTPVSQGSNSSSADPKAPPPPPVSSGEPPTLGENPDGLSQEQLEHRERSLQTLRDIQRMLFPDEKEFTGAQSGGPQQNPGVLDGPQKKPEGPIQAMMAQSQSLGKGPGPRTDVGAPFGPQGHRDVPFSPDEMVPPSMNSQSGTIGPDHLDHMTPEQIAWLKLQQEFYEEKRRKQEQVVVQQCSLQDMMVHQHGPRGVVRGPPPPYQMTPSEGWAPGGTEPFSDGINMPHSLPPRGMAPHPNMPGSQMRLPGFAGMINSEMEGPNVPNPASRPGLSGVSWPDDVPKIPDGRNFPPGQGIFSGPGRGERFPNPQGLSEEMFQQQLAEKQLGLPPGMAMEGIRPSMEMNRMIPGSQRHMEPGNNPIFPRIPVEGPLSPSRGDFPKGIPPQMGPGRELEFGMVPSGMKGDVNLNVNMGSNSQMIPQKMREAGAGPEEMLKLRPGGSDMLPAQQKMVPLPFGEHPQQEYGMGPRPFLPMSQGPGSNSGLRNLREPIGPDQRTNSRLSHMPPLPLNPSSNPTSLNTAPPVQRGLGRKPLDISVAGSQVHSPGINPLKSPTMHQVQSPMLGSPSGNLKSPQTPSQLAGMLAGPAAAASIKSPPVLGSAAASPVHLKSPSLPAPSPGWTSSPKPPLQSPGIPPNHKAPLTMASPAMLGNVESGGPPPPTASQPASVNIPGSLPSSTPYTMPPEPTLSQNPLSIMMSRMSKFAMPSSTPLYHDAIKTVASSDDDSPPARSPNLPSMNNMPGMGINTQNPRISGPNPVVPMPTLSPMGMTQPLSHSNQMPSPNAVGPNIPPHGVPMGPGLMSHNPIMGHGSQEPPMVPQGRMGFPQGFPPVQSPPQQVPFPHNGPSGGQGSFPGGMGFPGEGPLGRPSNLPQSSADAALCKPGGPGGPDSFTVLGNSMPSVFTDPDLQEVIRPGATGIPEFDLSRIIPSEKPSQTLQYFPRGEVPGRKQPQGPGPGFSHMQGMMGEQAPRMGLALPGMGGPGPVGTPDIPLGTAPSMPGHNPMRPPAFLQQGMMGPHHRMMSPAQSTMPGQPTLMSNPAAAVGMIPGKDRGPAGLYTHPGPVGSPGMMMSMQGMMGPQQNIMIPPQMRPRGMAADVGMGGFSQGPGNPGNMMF
How it was run: (§1)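 HEK293 cells were cotransfected using FuGENE6 with 45 ng TOPFlash or FOPFlash reporter, 135 ng pcDNA3.1-β-catenin and 20 ng pCMV-RL normalization reporter. After 24 h in DMEM with 10% FBS at 37 °C, inhibitors or DMSO were added for 24 h. Reporter activity was read with a dual luciferase system, normalized, and compared with DMSO-treated cells. Triplicate.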

[2] = tested on: SW480; assay: Cytotoxic activity in human SW480 cells at 800 uM incubated for 4 hrs by LDH release assay; format: cell-based; conditions: sw480, 4 h
How it was run: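 SW480 cells were seeded at 2 × 10^4 cells/well and kept overnight at 37 °C. They were then exposed to a range of inhibitor concentrations for 4 h. LDH in the culture supernatant was measured with a diagnostic kit by absorbance at 490 nm. Percent cytotoxicity was calculated from experimental release against maximum release, with background subtracted. Run in triplicate.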

[3] = tested on: SW480; assay: Cytotoxicity in human SW480 cells assessed as reduction in cell viability incubated for 72 hrs by MTS assay; format: functional, cell-based; conditions: SW480, 72 h
How it was run: (§2)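 Cells seeded at 5 × 10^3 cells/well, kept overnight at 37 °C, then exposed to inhibitors at various concentrations for 72 h. Viability read with a freshly mixed PMS (0.92 mg/mL) : MTS (2 mg/mL) reagent at 1:19, incubated 3 h at 37 °C, A490 measured. […] Triplicate; mean ± SD.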

[4] = molecular target: T1, beta-catenin-B-cell lymphoma 9 protein complex; assay: Inhibition of protein interaction between C-terminal 6x-histidine tagged full-length beta-catenin (1 to 781 residues) (unknown origin)/N-terminal biotinylated human BCL9 ( 350 to 375 residues) incubated for 1 hr by Alpha-screen competitive inhibition assay; format: protein-complex assay
How it was run: (§3)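 Full-length β-catenin (residues 1–781) with a C-terminal His6 tag was expressed in E. coli BL21(DE3) after IPTG induction at 20 °C. It was purified by Ni-NTA, anion-exchange and size-exclusion chromatography. For the assay, 40 nM β-catenin was preincubated for 30 min at 4 °C with 5 nM biotinylated BCL9 or 10 nM biotinylated E-cadherin. Inhibitor was then added for 1 h at 4 °C, followed by 10 μg/mL donor and acceptor beads for 1 h at 4 °C. IC50 was obtained by nonlinear fit and converted to Ki by the Nikolovska-Coleska method. Triplicate, mean ± SD.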

[5] = molecular target: T1, beta-catenin-B-cell lymphoma 9 protein complex; assay: Inhibition of protein interaction between beta-catenin (unknown origin)/BCL9 in human SW480 cells transfected with beta-catenin assessed as reduction in Wnt/beta-catenin transactivation incubated for 24 hrs by Wnt-responsive TOP-Flash luciferase reporter assay; format: cell-based
[6] = tested on: HCT-116; assay: Cytotoxicity in human HCT-116 cells assessed as reduction in cell viability incubated for 72 hrs by MTS assay; format: functional, cell-based; conditions: HCT-116, 72 h; how it was run: as §2
[7] = molecular target: T2, beta-catenin-B-cell lymphoma 9 protein complex (Homo sapiens) (UniProt P35222+O00512); assay: Inhibition of protein interaction between beta-catenin (unknown origin)/BCL9 in HEK293 cells transfected with beta-catenin assessed as reduction in Wnt/beta-catenin transactivation incubated for 24 hrs by Wnt-responsive FOP-Flash luciferase reporter assay; format: cell-based; how it was run: as §1
[8] = molecular target: T2, beta-catenin-B-cell lymphoma 9 protein complex (Homo sapiens); assay: Inhibition of protein interaction between beta-catenin (unknown origin)/BCL9 in human HEK293 cells transfected with beta-catenin assessed as reduction in Wnt/beta-catenin transactivation incubated for 24 hrs by Wnt-responsive FOP-Flash luciferase reporter assay
[9] = Inhibition of protein interaction between C-terminal 6x-histidine tagged full-length beta-catenin (1 to 781 residues) (unknown origin)/N-terminal biotinylated human E-cadherin (824 to 877 residues) incubated for 1 hr by Alpha-screen competitive inhibition assay; how it was run: as §3
[10] = tested on: A549; assay: Cytotoxicity in human A549 cells assessed as reduction in cell viability incubated for 72 hrs by MTS assay; format: functional, cell-based; conditions: A549, 72 h; how it was run: as §2
[11] = Effect on HPRT mRNA expression in human SW480 cells at 20 uM incubated for 24 hrs by qPCR analysis relative to control; format: ADME, cell-based; conditions: read-out: FC
How it was run: (§4)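 SW480 cells at 1 × 10^6/mL were treated with inhibitor for 24 h. Total RNA was extracted with TRIzol and cDNA made by first-strand synthesis. SYBR green qPCR used human HPRT primers, with CT values normalised to GAPDH as internal reference. Performed in triplicate.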

[12] = Effect on HPRT mRNA expression in human SW480 cells at 10 uM incubated for 24 hrs by qPCR analysis relative to control; format: ADME, cell-based; conditions: read-out: FC; how it was run: as §4
[13] = Effect on HPRT mRNA expression in human SW480 cells at 5 uM incubated for 24 hrs by qPCR analysis relative to control; format: ADME, cell-based; conditions: read-out: FC; how it was run: as §4
[14] = tested on: MDA-MB-231; assay: Cytotoxicity in human MDA-MB-231 cells assessed as reduction in cell viability incubated for 72 hrs by MTS assay; format: functional, cell-based; conditions: MDA-MB-231, 72 h
How it was run: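 Triple-negative breast cancer line seeded at 5 × 10^3 cells/well, held overnight at 37 °C, then exposed to inhibitor over a concentration range for 72 h. Viability read out with a fresh 1:19 mix of PMS (0.92 mg/mL) and MTS (2 mg/mL), incubated 3 h at 37 °C, A490 measured.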

[15] = Inhibition of protein interaction between beta-catenin D145A/E155A mutant (unknown origin)/N-terminal biotinylated human BCL9 ( 350 to 375 residues) incubated for 1 hr by Alpha-screen competitive inhibition assay
[16] = Inhibition of protein interaction between beta-catenin D145A mutant (unknown origin)/N-terminal biotinylated human BCL9 ( 350 to 375 residues) incubated for 1 hr by Alpha-screen competitive inhibition assay
[17] = Inhibition of protein interaction between beta-catenin K181A mutant (unknown origin)/N-terminal biotinylated human BCL9 ( 350 to 375 residues) incubated for 1 hr by Alpha-screen competitive inhibition assay

IC50 [1] [µM]	Ki [4] [µM]	IC50 [5] [µM]	inhibition [7]	inhibition [8]	Ki [9] [µM]	SMILES	Activity [2]	IC50 [3] [µM]	IC50 [6] [µM]	IC50 [10] [µM]	fold induction at 20 µM [11]	fold induction at 10 µM [12]	fold induction at 5 µM [13]	IC50 [14] [µM]	Ki [15] [µM]	Ki [16] [µM]	Ki [17] [µM]
50	–	43	inactive	inactive	> 915	Cl.Cl.O=C(Nc1ccc(O[C@@H]2CCNC2)c(-c2cccc(-c3nn[nH]n3)c2)c1)c1ccc(O[C@H]2CCNC2)c(-c2ccc3ccsc3c2)c1	Non-Toxic	150	240	430	–	–	–	–	–	–	–
26	–	12	Active	Active	–	Cl.Cl.Fc1ccc(-c2cc(-c3ccc4cc(O[C@H]5CCNC5)c(-c5ccc(F)c(F)c5)cc4n3)ccc2O[C@H]2CCNC2)cc1	Non-Toxic	3.6	9.6	23	0.0612	0.319	0.369	15	–	–	–
–	12	> 400	–	–	–	Cl.Cl.O=C(O)c1ccc(F)c(-c2cc(NC(=O)c3ccc(O[C@H]4CCNC4)c(-c4ccc(F)c(F)c4)c3)ccc2O[C@H]2CCNC2)c1	Non-Toxic	> 400	> 400	–	–	–	–	–	–	–	–
–	5.2	–	–	–	–	CC(=O)Nc1cccc(-c2cc(NC(=O)c3ccc(O[C@H]4CCNC4)c(-c4ccc(F)c(F)c4)c3)ccc2O[C@H]2CCNC2)c1.Cl.Cl	Non-Toxic	160	–	–	–	–	–	–	–	–	–
–	3.7	391	–	–	–	Cl.Cl.O=C(O)c1ccc(-c2cc(NC(=O)c3ccc(O[C@H]4CCNC4)c(-c4ccc(F)c(F)c4)c3)ccc2O[C@H]2CCNC2)cc1	Non-Toxic	> 400	> 400	–	–	–	–	–	–	–	–

Further lines, the compound ahead of its results:

SMILES	IC50 [1] [µM]	Ki [4] [µM]	IC50 [5] [µM]	inhibition [7]	inhibition [8]	Ki [9] [µM]	Activity [2]	IC50 [3] [µM]	IC50 [6] [µM]	IC50 [10] [µM]	fold induction at 20 µM [11]	fold induction at 10 µM [12]	fold induction at 5 µM [13]	IC50 [14] [µM]	Ki [15] [µM]	Ki [16] [µM]	Ki [17] [µM]
Cl.Cl.NS(=O)(=O)c1ccc(-c2cc(NC(=O)c3ccc(O[C@H]4CCNC4)c(-c4ccc(F)c(F)c4)c3)ccc2O[C@H]2CCNC2)cc1	> 200	5.6	> 200	–	–	–	Non-Toxic	220	–	–	–	–	–	–	–	–	–
Cl.Cl.O=C(O)c1cccc(-c2cc(NC(=O)c3ccc(O[C@H]4CCNC4)c(-c4ccc(F)c(F)c4)c3)ccc2O[C@H]2CCNC2)c1	–	5.4	368	–	–	–	Non-Toxic	> 400	> 400	–	–	–	–	–	–	–	–
Cl.Cl.O=C(Nc1ccc(O[C@H]2CCNC2)c(-c2ccc(-c3nn[nH]n3)cc2)c1)c1ccc(O[C@H]2CCNC2)c(-c2ccc(F)c(F)c2)c1	–	4.6	–	–	–	–	Non-Toxic	86	–	–	–	–	–	–	–	–	–
Cl.Cl.O=C(Nc1ccc(O[C@H]2CCNC2)c(-c2cccc(-c3nn[nH]n3)c2)c1)c1ccc(O[C@H]2CCNC2)c(-c2ccc(F)c(F)c2)c1	–	1	–	–	–	–	Non-Toxic	140	190	410	–	–	–	92	18	6.5	4.9
